For orientation: IC50 means the concentration at which inhibition is half-maximal. The low end stands for greater potency, the high end for weaker potency. For orientation: pKB means −log10 of the KB, conventionally taken in molar units. Higher therefore signals a small KB. The term EC50 denotes the concentration giving half of the maximal effect. A low value points to higher potency in that assay.

This note sets out measurements from ChEMBL document CHEMBL1128527, “Modification of receptor selectivity and functional activity in cholecystokinin peptoid ligands” (J Med Chem, 1995).

Experiment [1] has as its target T1, Cholecystokinin receptor type A (Homo sapiens, UniProt P32238).
T1 sequence (P32238 whole entry): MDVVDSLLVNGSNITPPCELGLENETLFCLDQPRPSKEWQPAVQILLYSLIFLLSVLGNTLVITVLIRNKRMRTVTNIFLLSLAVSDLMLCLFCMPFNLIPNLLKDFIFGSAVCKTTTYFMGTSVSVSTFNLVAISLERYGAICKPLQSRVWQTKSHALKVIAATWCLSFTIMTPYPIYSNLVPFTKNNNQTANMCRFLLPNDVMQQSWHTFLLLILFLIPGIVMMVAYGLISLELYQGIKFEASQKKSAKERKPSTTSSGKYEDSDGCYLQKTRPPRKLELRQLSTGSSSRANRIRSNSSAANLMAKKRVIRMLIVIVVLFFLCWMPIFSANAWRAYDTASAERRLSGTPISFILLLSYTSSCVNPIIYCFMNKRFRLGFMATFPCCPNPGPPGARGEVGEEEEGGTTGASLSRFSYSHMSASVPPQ
Briefly: In vitro displacement of [125I]BH-CCK-8 from cDNA of human Cholecystokinin type A receptor expressed in CHO-K1 cells. In kind it is cell-based.

Experiment [2] is filed under the species Cavia porcellus. Briefly: mCCK-8 contraction induced by 30 uM in vitro, normalized to CCK-8 (1 uM); IA = 'inactive'. The format is functional. The essentials: (§1)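 Isolated guinea pig gallbladder. Contraction produced by test compound at 30 μM is expressed relative to CCK-8 (1 μM).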
For experiment [3], the species on record is Cavia porcellus. Briefly: The compound was evaluated for the pKB, single dose pA2 against Cholecystokinin type A receptor in guinea pig gallbladder. In kind it is functional. The essentials: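 Isolated guinea pig gallbladder. Antagonism against CCK-8 is expressed as pKB, a single-dose pA2.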
Experiment [4] deals with T2, Gastrin/cholecystokinin type B receptor (Homo sapiens, UniProt P32239).
T2 sequence (P32239 whole entry): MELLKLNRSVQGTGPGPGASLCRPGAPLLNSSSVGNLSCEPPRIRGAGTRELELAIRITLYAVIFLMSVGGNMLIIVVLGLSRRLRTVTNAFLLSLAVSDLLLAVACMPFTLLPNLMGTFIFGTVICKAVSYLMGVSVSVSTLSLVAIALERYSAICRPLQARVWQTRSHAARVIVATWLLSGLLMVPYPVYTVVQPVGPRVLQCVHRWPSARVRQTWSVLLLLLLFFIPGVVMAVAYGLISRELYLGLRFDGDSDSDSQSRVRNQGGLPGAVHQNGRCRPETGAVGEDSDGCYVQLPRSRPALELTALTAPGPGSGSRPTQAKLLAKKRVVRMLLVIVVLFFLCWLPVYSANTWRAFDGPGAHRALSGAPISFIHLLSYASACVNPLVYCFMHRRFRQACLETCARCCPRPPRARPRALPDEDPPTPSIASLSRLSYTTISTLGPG

For experiment [5], the species on record is Cavia porcellus. Kind of experiment: In vitro concentration required to induce contraction of isolated GPGB. In kind it is functional. Summed up:
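Isolated guinea pig gallbladder contraction. pEC50 (−log EC50 ± SD) assayed in triplicate.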

The species entered for experiment [6] is Cavia porcellus. Briefly: The compound was evaluated for contraction as % of CCK-8 maximum against Cholecystokinin type A receptor in guinea pig gallbladder.
Experiment [7] concerns Rattus norvegicus. Briefly: Compound was evaluated for the dose(ip) required to achieve half-maximal inhibition of feeding at 30 min in rats. In kind it is functional. As to conditions: 0.5 h. The essentials: (§2)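 Male Long-Evans rats (225–300 g) conditioned 2 weeks to a liquid diet. Animals fasted 100 min, then given test compound ip in propylene glycol (1 mL/kg) followed at once by an oral saline preload (8 mL/kg). Diet offered 20 min later and intake measured at 30 min. ED50 is the dose giving half-maximal inhibition; 8–10 rats per dose, normalized to each rat's pretreatment-day response.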

Experiment [8] deals with Rattus norvegicus. Briefly: Compound was evaluated for the maximal reduction in feeding achieved at 1 uM/kg dose(ip). The format is functional. The essentials:
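Conditioned male Long-Evans rats fasted 100 min, dosed ip at 1 μmol/kg in propylene glycol (1 mL/kg), then given an oral saline preload (0.9%, 8 mL/kg). Liquid diet offered 20 min later. Maximal reduction of feeding is the mean of 8–10 animals, normalized to the vehicle pretreatment-day intake.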

The target in experiment [9] is T1, Cholecystokinin receptor type A. Briefly: Compound was evaluated for the [Ca2+] mobilization innstably transfected CHO-K1 cell lines expressing human Cholecystokinin type A receptor. In kind it is cell-based.
Experiment [10] deals with T3, Cholecystokinin receptor type A (Cavia porcellus) (UniProt Q63931).
T3 sequence (whole entry): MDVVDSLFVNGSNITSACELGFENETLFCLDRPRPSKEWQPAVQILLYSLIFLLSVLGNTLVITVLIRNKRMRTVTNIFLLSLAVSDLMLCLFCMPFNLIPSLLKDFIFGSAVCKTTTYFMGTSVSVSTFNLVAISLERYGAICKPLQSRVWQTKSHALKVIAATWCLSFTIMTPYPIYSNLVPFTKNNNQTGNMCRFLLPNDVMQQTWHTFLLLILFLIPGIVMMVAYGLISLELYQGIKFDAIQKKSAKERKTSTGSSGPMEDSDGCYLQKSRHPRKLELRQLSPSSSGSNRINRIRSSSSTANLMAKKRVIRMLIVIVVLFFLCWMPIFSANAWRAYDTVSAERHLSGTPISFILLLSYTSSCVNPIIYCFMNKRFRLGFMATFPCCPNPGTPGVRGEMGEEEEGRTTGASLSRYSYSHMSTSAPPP
Kind of experiment: The compound was evaluated for the contraction as % of CCK-8 maximum against Cholecystokinin type A receptor in guinea pig gallbladder.

Experiment [11] deals with T2, Gastrin/cholecystokinin type B receptor. Kind of experiment: Compound was evaluated for the [Ca2+] mobilization innstably transfected CHO-K1 cell lines expressing human Cholecystokinin type B receptor. In kind it is cell-based.
Experiment [12] deals with Rattus norvegicus. Briefly: Compound was evaluated for the dose(ip) required to achieve half-maximal inhibition of feeding at 30 min in rats. As to conditions: 0.5 h. The format is functional. The essentials:
as §2

Experiment [13] has as its target T4, Gastrin/cholecystokinin type B receptor (Homo sapiens) (UniProt P32239).
T4 sequence (whole entry): T2 sequence (P32239 whole entry)

Experiment [14] is filed under the species Cavia porcellus. Briefly: mCCK-8 contraction induced by 30 uM in vitro, normalized to CCK-8 (1 uM); IA ='inactive'. The format is functional. The essentials:
as §1

The species entered for experiment [15] is Cavia porcellus. Kind of experiment: mCCK-8 contraction induced by 30 uM in vitro, normalized to CCK-8 (1 uM). The format is functional. Summed up: as §1
Experiment [16] concerns Rattus norvegicus. Kind of experiment: The compound was evaluated for the dose(ip) required to achieve half-maximal inhibition of feeding at 30 min in rats. In kind it is functional. As to conditions: 0.5 h. Summed up:
as §2

In experiment [17] the test system is Rattus norvegicus. Kind of experiment: The compound was evaluated for the maximal reduction in feeding achieved at 1 uM/kg dose(ip). In kind it is functional. The note with it: in the assay text read “0.5 umol/kg” for “1 uM/kg”.

Activity calls are given as the source filed them. No cut-off for these calls is given here. Numbered stars: 1 amine (or outer) side, 2 acyl side, 3 side chain; on linkers, the order of the positions; unused ones are H or OH. Square brackets hold non-standard residues; d marks the D form. Side chains are listed from the residue outwards. Peptide text beside a SMILES is read from it. * marks the point of attachment. NMeF = CN[C@@H](Cc1ccccc1)C(=O)O; NH(2-Me-phenyl) = Cc1ccccc1N*; CO = O=C([*:1])[*:2]

As to `Cc1ccccc1NC(=O)NCCCC[C@@H](CNC(=O)CCC(=O)O)NC(=O)[C@@](C)(Cc1c[nH]c2ccccc12)NC(=O)OC1C2CC3CC(C2)CC1C3` (stereo not given in full), the half-maximal inhibitory concentration (IC50) is 60.3 nM in experiment [1] and 224 nM in [4]. In addition, the outcome in the experiment listed under Cavia porcellus [2] was inactive. Moreover, the pKB in the experiment listed under Cavia porcellus [3] is 7.

As for `Cc1ccccc1NC(=O)NCCCC[C@H](CNC(=O)[C@](C)(Cc1c[nH]c2ccccc12)NC(=O)OC1C2CC3CC(C2)CC1C3)NC(=O)CCC(=O)O` (stereo not given in full), the 50% inhibitory concentration (IC50) is 229 nM in experiment [1] and 178 nM in experiment [4]. In addition, in the experiment filed under Cavia porcellus [5], the response was half-maximal at 832 nM (EC50). Moreover, the “contraction, % of CCK-8 max” value in the experiment filed under Cavia porcellus [6] stood at 83%.

In turn, `CC(=O)N[C@@H](Cc1c[nH]c2ccccc12)C(=O)N[C@@H](CCCCNC(=O)Nc1ccccc1C)C(=O)N[C@@H](CC(=O)O)C(=O)N(C)[C@@H](Cc1ccccc1)C(N)=O` (Ac-WK([CO-NH(2-Me-phenyl)])D[NMeF]-NH2) showed a concentration for half-maximal inhibition (IC50) in experiment [1] of 20 nM. For the same compound, the EC50 in the experiment listed under Cavia porcellus [5] is 1.58 nM; in [9], 3.98 nM. Besides, in the experiment on Rattus norvegicus [7], the ED50 was 0.01 µmol/kg. The compound also yielded a max inhibition with Rattus norvegicus [8] of 67%. Besides, the contraction, % of CCK-8 max in experiment [10] came out at 105%.

Regarding `Cc1ccccc1NC(=O)NCCCC[C@H](CNC(=O)[C@@](C)(Cc1c[nH]c2ccccc12)NC(=O)OC1C2CC3CC(C2)CC1C3)NC(=O)CCC(=O)O` (stereo not given in full), the EC50 in experiment [11] is 2510 nM; in the experiment listed under Cavia porcellus [5] it was 27.5 nM; in [9], 3.16 nM. Also, the concentration for half-maximal inhibition (IC50) in experiment [1] was 12 nM; in experiment [4] it was 20 nM. The ED50 in the experiment with Rattus norvegicus [12] came to 0.03 µmol/kg. Also, the Max inhibition in the experiment on Rattus norvegicus [8] turned out to be 59%. The pKB in experiment [13] stood at 7.7. For the same compound, the “contraction, % of CCK-8 max” value in the experiment listed under Cavia porcellus [6] amounted to 72%.

Regarding `Cc1ccccc1NC(=O)NCCCC[C@@H](CNC(=O)CCC(=O)O)NC(=O)[C@](C)(Cc1c[nH]c2ccccc12)NC(=O)OC1C2CC3CC(C2)CC1C3` (stereo not given in full), the IC50 in [1] was 724 nM; in [4], 7080 nM. In the experiment listed under Cavia porcellus [14], the result was inactive.

In turn, `C[C@](Cc1c[nH]c2ccccc12)(NC(=O)OC1[C@H]2C[C@@H]3C[C@@H](C[C@H]1C3)C2)C(=O)NC[C@H](NC(=O)CCC(=O)O)c1ccccc1` (stereo not given in full) [CI-988] gave an Activity in the experiment listed under Cavia porcellus [15] of 24%.

`CSCC[C@H](NC(=O)[C@H](Cc1ccc(OS(=O)(=O)O)cc1)NC(=O)[C@@H](N)CC(=O)O)C(=O)NCC(=O)N[C@@H](Cc1c[nH]c2ccccc12)C(=O)N[C@@H](CCSC)C(=O)N[C@@H](CC(=O)O)C(=O)N[C@@H](Cc1ccccc1)C(N)=O` [SINCALIDE]: the Activity in the experiment listed under Cavia porcellus [15] was determined as 100%. For the same compound, the ED50 in the experiment on Rattus norvegicus [16] came out at 0.027 µmol/kg. Further, the max inhibition with Rattus norvegicus [17] was 95%.
